According to ChEMBL document CHEMBL4400536, “Design and synthesis of aminothiazole based Hepatitis B Virus (HBV) capsid inhibitors” (Eur J Med Chem, 2019):
The source made the active and inactive calls. The calls are words filed in the database; no cut-off is given here.

Key:
[1] = molecular target: Core antigen (Hepatitis B virus) (UniProt Q03732); test: Inhibition of GFP-fused Hepatitis B Virus capsid expressed in HEK293T cells at 50 uM after 48 hrs relative to control; format: cell-based
How it was run: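 BiFC assay: HBc fused to Venus fragments VN (1–154) and VC (155–239) were co-transfected into 293T cells, then compounds were added. The dose series used 0, 0.5, 5 and 50 μM; SAR used 50 μM as percent inhibition. After 48 h, reconstituted fluorescence was read as mean fluorescent intensity on a plate reader, with fluorescence microscopy images.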

[2] = Cytotoxicity against human HepG2.2.15 cells; format: cell-based, HepG2 2.2.15
Hepatitis B virus = test: Antiviral activity against Hepatitis B virus infected in human HepG2.2.15 cells assessed as inhibition of viral replication after 7 days by RT-PCR analysis; format: functional, organism-based; settings: for IC50: HepG2.2.15, 168 h

Core antigen (Hepatitis B virus), sequence (Q03732 as listed by the source): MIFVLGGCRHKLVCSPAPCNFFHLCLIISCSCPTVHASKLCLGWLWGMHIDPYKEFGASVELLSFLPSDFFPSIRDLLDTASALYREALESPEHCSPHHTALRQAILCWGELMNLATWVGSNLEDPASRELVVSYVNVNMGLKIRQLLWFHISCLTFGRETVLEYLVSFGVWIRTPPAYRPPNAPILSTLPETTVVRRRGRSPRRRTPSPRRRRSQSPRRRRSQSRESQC

| Compound | inhibition [1] | CC50 [2] [µM] | IC50 (Hepatitis B virus) [µM] | Activity (Hepatitis B virus) |
| --- | --- | --- | --- | --- |
| O=C(Nc1ncc(C(OCc2ccc(F)cc2Br)c2ccccc2)s1)c1cccs1 (stereo not drawn) | 27% |  |  |  |
| O=C(Nc1ncc(C(Oc2ccc3cc(Br)ccc3c2)c2ccc(Cl)cc2)s1)c1cccs1 (stereo not drawn) | 47% |  |  |  |
| CCc1ccc(S(=O)(=O)Nc2ncc(C(Oc3ccc4cc(Br)ccc4c3)c3ccc(Cl)cc3)s2)cc1 (stereo not drawn) | inactive | > 50 |  |  |
| CCN(CC)C(=O)Nc1ncc(C(Oc2ccc3cc(Br)ccc3c2)c2ccc(Cl)cc2)s1 (stereo not drawn) | 67% |  |  |  |
| COc1ccc(Br)c(COC(c2ccccc2)c2cnc(NC(=O)c3cccs3)s2)c1 (stereo not drawn) | 45% |  |  |  |
| CC(=O)O[C@@H]1OC(C(=O)Nc2ncc(C(Oc3ccc4cc(Br)ccc4c3)c3ccc(Cl)cc3)s2)[C@@H](OC(C)=O)[C@@H](OC(C)=O)[C@H]1OC(C)=O (stereo partly drawn) | 40% |  |  |  |
| O=C(Nc1ncc(Cc2ccc(F)cc2)s1)c1ccc(Cl)cc1Cl | inactive | > 50 |  |  |
| COCCNc1ncc(C(Oc2ccc3cc(Br)ccc3c2)c2ccc(Cl)cc2)s1 (stereo not drawn) | 37% |  |  |  |
| COCCCNc1ncc(C(Oc2ccc3cc(Br)ccc3c2)c2ccc(Cl)cc2)s1 (stereo not drawn) | 38% |  |  |  |
| CC(C)(C)OC(=O)Nc1ncc(C(Oc2ccc3cc(Br)ccc3c2)c2ccc(Cl)cc2)s1 (stereo not drawn) | 55% | > 50 | 2.27 |  |
| O=C(Nc1ncc(C(Oc2ccc3cc(Br)ccc3c2)c2ccc(Cl)cc2)s1)c1ccc(F)cc1Br (stereo not drawn) | 65% | > 50 | 3.55 |  |
| O=C(Nc1ncc(Cc2ccc(F)cc2)s1)C1CCCCC1 | inactive | > 50 |  |  |
| COC(=O)CCCCNc1ncc(C(Oc2ccc3cc(Br)ccc3c2)c2ccc(Cl)cc2)s1 (stereo not drawn) | 40% |  |  |  |
| O=S(=O)(Nc1ncc(C(Oc2ccc3cc(Br)ccc3c2)c2ccc(Cl)cc2)s1)c1ccc2c(c1)CCO2 (stereo not drawn) | inactive | > 50 |  |  |
| O=C(Nc1ncc(Cc2ccc(Cl)cc2)s1)c1ccc(F)cc1F | inactive |  |  |  |
| CC(C)(C)OC(=O)Nc1ncc(C(Oc2ccc(Cc3ccccc3)cc2)c2ccc(Cl)cc2)s1 (stereo not drawn) | inactive | > 50 |  |  |
| Clc1ccc(C(Oc2ccc3cc(Br)ccc3c2)c2cnc(NCC3CCOCC3)s2)cc1 (stereo not drawn) | 43% |  |  |  |
| COCCc1ccc(OC(c2ccc(Cl)cc2)c2cnc(NC(=O)OC(C)(C)C)s2)cc1 (stereo not drawn) | inactive | > 50 |  |  |
| Cc1ccc(C)c(S(=O)(=O)Nc2ncc(C(Oc3ccc4cc(Br)ccc4c3)c3ccc(Cl)cc3)s2)c1 (stereo not drawn) | inactive | > 50 |  |  |
| Cc1noc(C)c1C(=O)Nc1ncc(C(Oc2ccc3cc(Br)ccc3c2)c2ccc(Cl)cc2)s1 (stereo not drawn) | 64% |  |  |  |
| O=C(CCCCC(=O)Nc1ncc(Cc2ccc(F)cc2)s1)Nc1ncc(Cc2ccc(F)cc2)s1 | inactive | > 50 |  |  |
| Cc1cc(C(C)C)ccc1OC(c1ccc(Cl)cc1)c1cnc(NC(=O)OC(C)(C)C)s1 (stereo not drawn) | inactive | > 50 |  |  |
| O=C(Nc1ncc(C(OCc2ccc(F)cc2F)c2ccccc2)s1)c1cccs1 (stereo not drawn) | 26% |  |  |  |
| COc1ccc(C(=O)Nc2ncc(C(Nc3cccc4ccccc34)c3ccc(Cl)cc3)s2)cc1 (stereo not drawn) | 69% | > 50 | 6.85 |  |

| Compound | inhibition [1] | CC50 [2] [µM] | IC50 (Hepatitis B virus) [µM] | Activity (Hepatitis B virus) |
| --- | --- | --- | --- | --- |
| O=C(Nc1ncc(Cc2ccc(F)cc2)s1)c1cccs1 |  | > 500 | 6.15 |  |
| O=S(=O)(Nc1ncc(C(Oc2ccc3cc(Br)ccc3c2)c2ccc(Cl)cc2)s1)c1ccc(Cl)nc1 (stereo not drawn) | 30% |  |  |  |
| CCOC(=O)C1=C(CN2CCOCC2)NC(c2nccs2)=NC1c1ccc(F)cc1Br (stereo not drawn) |  |  |  | Dose-dependent effect |
| O=C(Nc1ncc(Cc2ccc(F)cc2)s1)c1ccc(Br)cc1 | inactive | > 50 |  |  |
| O=C(Nc1ncc(C(Oc2ccc3cc(Br)ccc3c2)c2ccc(Cl)cc2)s1)c1ccc(F)cc1 (stereo not drawn) | 50% |  |  |  |
| O=S(=O)(Nc1ncc(C(Oc2ccc3cc(Br)ccc3c2)c2ccc(Cl)cc2)s1)c1ccc2ccccc2c1 (stereo not drawn) | inactive | > 50 |  |  |
| Cc1ccc(COC(c2ccccc2)c2cnc(NC(=O)c3cccs3)s2)cc1 (stereo not drawn) | 64% |  |  |  |
| O=S(=O)(Nc1ncc(C(Oc2ccc3cc(Br)ccc3c2)c2ccc(Cl)cc2)s1)c1cccs1 (stereo not drawn) | 44% |  |  |  |
| COc1ccc(COC(c2ccccc2)c2cnc(NC(=O)c3cccs3)s2)cc1 (stereo not drawn) | 64% |  |  |  |
| CC(C)(C)C(=O)Nc1ncc(C(Oc2ccc3cc(Br)ccc3c2)c2ccc(Cl)cc2)s1 (stereo not drawn) | 47% |  |  |  |
| O=C(Nc1ncc(C(Oc2ccc3cc(Br)ccc3c2)c2ccc(Cl)cc2)s1)c1ccc(Cl)nc1 (stereo not drawn) | 45% |  |  |  |
| O=S(=O)(Nc1ncc(C(Oc2ccc3cc(Br)ccc3c2)c2ccc(Cl)cc2)s1)c1ccccc1 (stereo not drawn) | 63% | > 50 | 2.32 |  |
| O=C(Nc1ncc(C(Oc2ccc3cc(Br)ccc3c2)c2ccc(Cl)cc2)s1)c1ccc(Br)cc1 (stereo not drawn) | inactive | > 50 |  |  |
| CC(C)(C)OC(=O)Nc1ncc(C(Oc2ccc(Br)cc2)c2ccc(Cl)cc2)s1 (stereo not drawn) | inactive | > 50 |  |  |
| N#Cc1cccc(C(=O)Nc2ncc(C(Oc3ccc4cc(Br)ccc4c3)c3ccc(Cl)cc3)s2)c1 (stereo not drawn) | 70% | > 50 |  |  |
| CC(C)(C)OC(=O)Nc1ncc(C(Oc2ccc(OCc3ccccc3)cc2)c2ccc(Cl)cc2)s1 (stereo not drawn) | inactive | > 50 |  |  |
| O=C(Nc1ncc(C(Oc2ccc3cc(Br)ccc3c2)c2ccc(Cl)cc2)s1)C1CC1 (stereo not drawn) | 67% |  |  |  |
| COc1ccc(C(=O)Nc2ncc(C(Oc3ccc4ccc(Br)cc4c3)c3ccc(S(C)(=O)=O)cc3)s2)cc1 (stereo not drawn) | inactive |  |  |  |
| O=C(Nc1ncc(C(Oc2ccc3cc(Br)ccc3c2)c2ccc(Cl)cc2)s1)c1ccc(F)cc1F (stereo not drawn) | 51% |  |  |  |
| O=C(Nc1ncc(Cc2ccc(Br)cc2)s1)c1cccs1 | inactive | > 50 |  |  |
| O=C(Nc1ncc(Cc2ccc(F)cc2)s1)c1ccccc1 | 60% |  |  |  |
| O=S(=O)(Nc1ncc(C(Oc2ccc3cc(Br)ccc3c2)c2ccc(Cl)cc2)s1)c1ccc(Cl)cc1 (stereo not drawn) | 50% |  |  |  |
| O=C(Nc1ncc(C(OCc2ccc(Cl)cc2)c2ccccc2)s1)c1cccs1 (stereo not drawn) | 59% |  |  |  |
| Cc1ccc(C(=O)Nc2ncc(Cc3ccc(F)cc3)s2)cc1 | 53% |  |  |  |

| Compound | inhibition [1] | CC50 [2] [µM] | IC50 (Hepatitis B virus) [µM] | Activity (Hepatitis B virus) |
| --- | --- | --- | --- | --- |
| Cc1cc(Br)cc(OC(c2ccc(Cl)cc2)c2cnc(NC(=O)OC(C)(C)C)s2)c1 (stereo not drawn) | inactive | > 50 |  |  |
| COc1ccc(C(=O)Nc2ncc(C(Sc3ccc4ccccc4c3)c3ccc(Cl)cc3)s2)cc1 (stereo not drawn) | 49% |  |  |  |
| CCCCCC(=O)Nc1ncc(C(Oc2ccc3cc(Br)ccc3c2)c2ccc(Cl)cc2)s1 (stereo not drawn) | inactive | > 50 |  |  |
| CC(C)(C)OC(=O)Nc1ncc(C(Oc2ccc(F)c(Cl)c2)c2ccc(Cl)cc2)s1 (stereo not drawn) | inactive | > 50 |  |  |
| O=C(Nc1ncc(Cc2ccc(Cl)cc2)s1)c1cccs1 | 59% | > 50 | 3.62 |  |
| O=C(Nc1ncc(C(Oc2ccc3cc(Br)ccc3c2)c2ccc(Cl)cc2)s1)c1cc(F)c(F)cc1F (stereo not drawn) | 44% |  |  |  |
| Cc1ccc(S(=O)(=O)Nc2ncc(C(Oc3ccc4cc(Br)ccc4c3)c3ccc(Cl)cc3)s2)c2ccccc12 (stereo not drawn) | inactive | > 50 |  |  |
| Cc1ccc(C(=O)Nc2ncc(C(Oc3ccc4cc(Br)ccc4c3)c3ccc(Cl)cc3)s2)cc1 (stereo not drawn) | 71% |  |  |  |
| O=C(Nc1ncc(C(Oc2ccc3cc(Br)ccc3c2)c2ccc(Cl)cc2)s1)c1ccccc1 (stereo not drawn) | 58% |  |  |  |
| O=S(=O)(Nc1ncc(C(Oc2ccc3cc(Br)ccc3c2)c2ccc(Cl)cc2)s1)c1cccc2nsnc12 (stereo not drawn) | 50% |  |  |  |
| COc1ccc(C(=O)Nc2ncc(C(Oc3ccc4cc(Br)ccc4c3)c3ccc(F)cc3)s2)cc1 (stereo not drawn) | 76% | > 50 |  |  |
| CCOC(=O)CCCNc1ncc(C(Oc2ccc3cc(Br)ccc3c2)c2ccc(Cl)cc2)s1 (stereo not drawn) | 35% |  |  |  |
| COc1ccc(C(=O)Nc2ncc(C(Oc3ccc4cc(Br)ccc4c3)c3ccc(Cl)cc3)s2)cc1 (stereo not drawn) | 54% | > 50 | 1.45 |  |
| O=C(Nc1ncc(Cc2ccc(Br)cc2)s1)c1ccc2ccccc2c1 | inactive | > 50 |  |  |
| COc1ccc(C(=O)Nc2ncc(C(Oc3ccc4cc(Br)ccc4c3)c3ccc(Br)cc3)s2)cc1 (stereo not drawn) | 78% | > 50 |  |  |
| COc1ccc(C(=O)Nc2ncc(C(Oc3ccc4cc(Br)ccc4c3)c3ccc(C#N)cc3)s2)cc1 (stereo not drawn) | inactive |  |  |  |
| CCCCC(CC)CNc1ncc(C(Oc2ccc3cc(Br)ccc3c2)c2ccc(Cl)cc2)s1 (stereo not drawn) | 55% |  |  |  |
| Clc1ccc(C(Oc2ccc3cc(Br)ccc3c2)c2cnc(NCC3CCCCC3)s2)cc1 (stereo not drawn) | 61% |  |  |  |
| O=C(Nc1ncc(C(OCc2ccc(Br)cc2)c2ccccc2)s1)c1cccs1 (stereo not drawn) | 64% |  |  |  |
| O=C(Nc1ncc(C(OCc2ccc3ccccc3c2)c2ccccc2)s1)c1cccs1 (stereo not drawn) | 47% |  |  |  |
| CC(C)(C)OC(=O)Nc1ncc(C(Oc2cccc(C#N)c2)c2ccc(Cl)cc2)s1 (stereo not drawn) | inactive | > 50 |  |  |
| O=C(Nc1ncc(C(Oc2ccc3cc(Br)ccc3c2)c2ccc(Cl)cc2)s1)C1CCCO1 (stereo not drawn) | 35% |  |  |  |
| O=C(Nc1ncc(C(Oc2ccc3cc(Br)ccc3c2)c2ccc(Cl)cc2)s1)C1CCOCC1 (stereo not drawn) | 66% |  |  |  |
